Laboratory results published in ChEMBL document CHEMBL1127325, “Potent gastrin-releasing peptide (GRP) antagonists derived from GRP (19-27) with a C-terminal DPro psi [CH2NH]Phe-NH2 and N-terminal aromatic residues” (J Med Chem, 1994).
Where a SMILES comes first, the peptide text is derived from it. [ ]: non-standard residue; d: D form. The star is where a group is joined. ProΨ(CH2NH)PheNH2 = NC(=O)[C@H](Cc1ccccc1)NC[C@@H]1CCCN1*; dProψ(CH2NH)PheNH2 = NC(=O)[C@H](Cc1ccccc1)NC[C@H]1CCCN1*; X3 = NC(=O)[C@H](Cc1ccc(O)cc1)NC[C@H]1CCCN1*; Desaminotyrosyl = O=C(CCc1ccc(O)cc1)*; Hydrocinnamoyl = O=C(CCc1ccccc1)*; X9 = O=C(CCN1c2ccccc2Sc2ccccc21)*; X2 = O=C(Cc1ccccc1C(F)(F)F)*; Sar = CNCC(=O)O

Tests used:
[1] = molecular target: Gastrin-releasing peptide receptor (Mus musculus) (UniProt P21729); assay: Inhibition of 6 nM bombesin induced [3H]thymidine incorporation measured in swiss 3T3 cells using a mitogenicity assay; format: functional, cell-based
Sequence of Gastrin-releasing peptide receptor (Mus musculus) (P21729 whole entry): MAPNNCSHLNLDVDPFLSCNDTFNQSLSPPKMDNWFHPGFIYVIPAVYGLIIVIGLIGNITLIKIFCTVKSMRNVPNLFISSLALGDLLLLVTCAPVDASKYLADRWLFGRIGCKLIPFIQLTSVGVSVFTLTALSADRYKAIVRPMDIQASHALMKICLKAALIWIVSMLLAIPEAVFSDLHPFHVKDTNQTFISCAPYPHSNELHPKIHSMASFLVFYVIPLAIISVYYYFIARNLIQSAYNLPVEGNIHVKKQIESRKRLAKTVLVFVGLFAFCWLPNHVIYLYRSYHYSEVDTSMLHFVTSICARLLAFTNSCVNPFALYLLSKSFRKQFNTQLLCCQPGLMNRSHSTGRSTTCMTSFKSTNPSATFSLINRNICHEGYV
Procedure, shortened: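 Density-arrested quiescent Swiss 3T3 monolayers treated in triplicate with test peptide (generally log dilutions) plus 6 nM bombesin for 18 h, then pulsed 2 h with 0.5 µCi [3H]thymidine per well. Cells washed with cold PBS, fixed in methanol/acetic acid, solubilized, scintillation counted. IC50 ± SEM over replicate trials; na means no activity at 10^-4 M.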

[2] = molecular target: Gastrin-releasing peptide receptor (Mus musculus, UniProt P21729); assay: Ability of peptide to inhibit binding of 10 pM [125I]gastrin releasing peptide to S-3T3 cell membrane.; format: cell-based
Sequence of Gastrin-releasing peptide receptor (P21729 whole entry): as above
Procedure, shortened: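 Swiss 3T3 membranes (10 µg protein) incubated in triplicate with 10 pM [125I]GRP(1-27) in HEPES-KOH pH 6.8 (20 mM) with EGTA, MgCl2, BSA and protease inhibitors, 60 min at 37 °C with shaking. Terminated by filtration through PEI-pretreated GF/B filters, gamma counted. Nonspecific binding taken with 10 nM unlabeled GRP(1-27). IC50 for half-maximal inhibition of specific binding by Hill plot analysis.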

Row | Activity [1] [nM] | IC50 [2] [nM] | SMILES
1 | 4 |  | CC(C)[C@H](NC(=O)[C@H](C)NC(=O)[C@H](Cc1c[nH]c2ccccc12)NC(=O)[C@H](Cc1c[nH]cn1)NC(=O)c1cc2ccccc2cn1)C(=O)N[C@H](C)C(=O)N[C@@H](Cc1c[nH]cn1)C(=O)N1CCC[C@@H]1CN[C@@H](Cc1ccccc1)C(N)=O
2 | 4 |  | CC(C)[C@H](NC(=O)[C@H](C)NC(=O)[C@H](Cc1c[nH]c2ccccc12)NC(=O)[C@H](Cc1c[nH]cn1)NC(=O)C1CCc2ccccc2C1)C(=O)N[C@H](C)C(=O)N[C@@H](Cc1c[nH]cn1)C(=O)N1CCC[C@@H]1CN[C@@H](Cc1ccccc1)C(N)=O (some centres undefined)
3 | 40 |  | CC(C)[C@H](NC(=O)[C@H](C)NC(=O)[C@H](Cc1c[nH]c2ccccc12)NC(=O)[C@H](Cc1c[nH]cn1)NC(=O)CCc1ccccc1)C(=O)N[C@H](C)C(=O)N[C@@H](Cc1c[nH]cn1)C(=O)N1CCC[C@@H]1CN[C@@H](Cc1ccc2ccccc2c1)C(N)=O
4 |  | 8.4 | CC(C)[C@H](NC(=O)[C@H](C)NC(=O)[C@H](Cc1c[nH]c2ccccc12)NC(=O)[C@H](Cc1cnc[nH]1)NC(=O)Cc1cccc(C(F)(F)F)c1)C(=O)N[C@H](C)C(=O)N[C@@H](Cc1cnc[nH]1)C(=O)N1CCC[C@@H]1CN[C@@H](Cc1ccccc1)C(N)=O
5 | 200 |  | CC(C)[C@H](NC(=O)[C@H](C)NC(=O)[C@H](Cc1c[nH]c2ccccc12)NC(=O)[C@H](Cc1c[nH]cn1)NC(=O)Cc1ccc(C(F)(F)F)cc1)C(=O)N[C@H](C)C(=O)N[C@@H](Cc1c[nH]cn1)C(=O)N1CCC[C@@H]1CN[C@@H](Cc1ccccc1)C(N)=O
6 | 0.3 |  | CC(C)[C@H](NC(=O)[C@H](C)NC(=O)[C@H](Cc1c[nH]c2ccccc12)NC(=O)[C@H](Cc1c[nH]cn1)NC(=O)c1cccc2ccccc12)C(=O)N[C@H](C)C(=O)N[C@@H](Cc1c[nH]cn1)C(=O)N1CCC[C@@H]1CN[C@@H](Cc1ccccc1)C(N)=O
7 |  | 0.57 | CC(C)[C@H](NC(=O)[C@H](C)NC(=O)[C@H](Cc1c[nH]c2ccccc12)NC(=O)[C@H](Cc1cnc[nH]1)NC(=O)c1cc2ccccc2cn1)C(=O)N[C@H](C)C(=O)N[C@@H](Cc1cnc[nH]1)C(=O)N1CCC[C@@H]1CN[C@@H](Cc1ccccc1)C(N)=O
8 | 260 |  | CC(C)[C@H](NC(=O)[C@H](C)NC(=O)[C@H](Cc1c[nH]c2ccccc12)NC(=O)[C@H](Cc1c[nH]cn1)NC(=O)Cc1cccc(C(F)(F)F)c1)C(=O)N[C@H](C)C(=O)N[C@@H](Cc1c[nH]cn1)C(=O)N1CCC[C@@H]1CN[C@@H](Cc1ccccc1)C(N)=O
9 | 0.35 |  | CC(C)[C@H](NC(=O)[C@H](C)NC(=O)[C@H](Cc1c[nH]c2ccccc12)NC(=O)[C@H](Cc1c[nH]cn1)NC(=O)CCc1cccc(C(F)(F)F)c1)C(=O)N[C@H](C)C(=O)N[C@@H](Cc1c[nH]cn1)C(=O)N1CCC[C@@H]1CN[C@@H](Cc1ccccc1)C(N)=O
10 | 300 |  | CCCCC(NC[C@H]1CCCN1C(=O)[C@H](Cc1cccs1)NC(=O)[C@@H](C)NC(=O)[C@@H](NC(=O)[C@H](C)NC(=O)[C@H](Cc1c[nH]c2ccccc12)NC(=O)[C@H](Cc1c[nH]cn1)NC(=O)CCc1ccccc1)C(C)C)C(N)=O (some centres undefined)
11 | 47 | > 10 | CC(NC(=O)[C@@H](NC[C@H](C)NC(=O)[C@H](Cc1c[nH]c2ccccc12)NC(=O)[C@H](Cc1c[nH]cn1)NC(=O)CCc1ccccc1)C(C)C)C(=O)N[C@@H](Cc1c[nH]cn1)C(=O)N1CCC[C@H]1CN[C@@H](Cc1ccccc1)C(N)=O (stereo in doubt)
12 |  | 0.49 | CC(C)[C@H](NC(=O)[C@H](C)NC(=O)[C@H](Cc1c[nH]c2ccccc12)NC(=O)[C@H](Cc1cnc[nH]1)NC(=O)C[C@@H](C)c1ccccc1)C(=O)N[C@H](C)C(=O)N[C@@H](Cc1cnc[nH]1)C(=O)N1CCC[C@@H]1CN[C@@H](Cc1ccccc1)C(N)=O
13 |  | 3.7 | CC(C)[C@H](NC(=O)[C@H](C)NC(=O)[C@H](Cc1c[nH]c2ccccc12)NC(=O)[C@H](Cc1cnc[nH]1)NC(=O)Cc1ccc(C(F)(F)F)cc1)C(=O)N[C@H](C)C(=O)N[C@@H](Cc1cnc[nH]1)C(=O)N1CCC[C@@H]1CN[C@@H](Cc1ccccc1)C(N)=O
14 | 10 | 0.33 | CC(C)[C@H](NC(=O)[C@H](C)NC(=O)[C@H](Cc1c[nH]c2ccccc12)NC(=O)[C@H](Cc1c[nH]cn1)NC(=O)CCc1ccccc1)C(=O)N[C@H](C)C(=O)N[C@@H](Cc1c[nH]cn1)C(=O)N1CCC[C@@H]1CN[C@@H](Cc1ccc(O)cc1)C(N)=O (Hydrocinnamoyl-HWAV[dA]H-X3)
15 | 430 | 0.75 | CC(NC(=O)[C@H](Cc1csc2ccccc12)NC(=O)[C@H](Cc1c[nH]cn1)NC(=O)CCc1ccccc1)C(=O)N[C@H](C(=O)NC(C)C(=O)N[C@@H](Cc1c[nH]cn1)C(=O)N1CCC[C@@H]1CN[C@@H](Cc1ccccc1)C(N)=O)C(C)C (stereo in doubt)
16 | 0.16 |  | CC(C)[C@H](NC(=O)[C@H](C)NC(=O)[C@H](Cc1c[nH]c2ccccc12)NC(=O)[C@H](Cc1c[nH]cn1)NC(=O)C[C@H](C)c1ccccc1)C(=O)N[C@H](C)C(=O)N[C@@H](Cc1c[nH]cn1)C(=O)N1CCC[C@@H]1CN[C@@H](Cc1ccccc1)C(N)=O
17 | 17 |  | CC(C)[C@H](NC(=O)[C@H](C)NC(=O)[C@H](Cc1c[nH]c2ccccc12)NC(=O)[C@H](Cc1c[nH]cn1)NC(=O)C[C@@H](C)c1ccccc1)C(=O)N[C@H](C)C(=O)N[C@@H](Cc1c[nH]cn1)C(=O)N1CCC[C@@H]1CN[C@@H](Cc1ccccc1)C(N)=O
18 | 330 | 12 | CC(C)[C@H](NC(=O)[C@H](C)NC(=O)[C@H](Cc1c[nH]c2ccccc12)NC(=O)[C@H](Cc1c[nH]cn1)NC(=O)Cc1ccccc1C(F)(F)F)C(=O)N[C@H](C)C(=O)N[C@@H](Cc1c[nH]cn1)C(=O)N1CCC[C@@H]1CN[C@@H](Cc1ccccc1)C(N)=O (X2-HWAV[dA]H-{dProψ(CH2NH)PheNH2})
19 | 45 | 7.7 | CC(C)[C@H](NC(=O)[C@H](C)NC(=O)[C@H](Cc1c[nH]c2ccccc12)NC(=O)[C@H](Cc1c[nH]cn1)NC(=O)[C@@H](N)Cc1ccc2ccccc2c1)C(=O)N[C@H](C)C(=O)N[C@@H](Cc1c[nH]cn1)C(=O)N1CCC[C@@H]1CN[C@@H](Cc1ccccc1)C(N)=O
20 | 0.16 |  | CC(C)[C@H](NC(=O)[C@H](C)NC(=O)[C@H](Cc1c[nH]c2ccccc12)NC(=O)[C@H](Cc1c[nH]cn1)NC(=O)CCc1ccc(O)cc1)C(=O)N[C@H](C)C(=O)N[C@@H](Cc1c[nH]cn1)C(=O)N1CCC[C@@H]1CN[C@@H](Cc1ccccc1)C(N)=O (Desaminotyrosyl-HWAV[dA]H-{dProψ(CH2NH)PheNH2})
21 | 0.43 |  | CC(C)[C@H](NC(=O)[C@H](C)NC(=O)[C@H](Cc1c[nH]c2ccccc12)NC(=O)[C@H](Cc1c[nH]cn1)NC(=O)CCc1ccccc1)C(=O)N(C)CC(=O)N[C@@H](Cc1c[nH]cn1)C(=O)N1CCC[C@H]1CN[C@@H](Cc1ccccc1)C(N)=O (Hydrocinnamoyl-HWAV[Sar]H-{ProΨ(CH2NH)PheNH2})
22 |  | 0.038 | CC(C)[C@H](NC(=O)[C@H](C)NC(=O)[C@H](Cc1c[nH]c2ccccc12)NC(=O)[C@H](Cc1c[nH]cn1)NC(=O)CCc1ccccc1)C(=O)N[C@H](C)C(=O)N[C@@H](Cc1c[nH]cn1)C(=O)N1CCC[C@@H]1CNC(Cc1ccccc1)C(N)=O (stereo in doubt)

Row | SMILES | Activity [1] [nM] | IC50 [2] [nM]
23 | CC(C)[C@H](NC(=O)[C@H](C)NC(=O)[C@H](Cc1c[nH]c2ccccc12)NC(=O)[C@H](Cc1c[nH]cn1)NC(=O)CCN1c2ccccc2Sc2ccccc21)C(=O)N[C@H](C)C(=O)N[C@@H](Cc1c[nH]cn1)C(=O)N1CCC[C@@H]1CN[C@@H](Cc1ccccc1)C(N)=O (X9-HWAV[dA]H-{dProψ(CH2NH)PheNH2}) | 29 | 1.9
